According to publication PMC5352298 (Pharmacological research, 2016):
Read-outs that look alike come from different tables or passages of the source.

Columns and labels:
[1] = test system: mice (carrageenan induced paw edema); assay: Carrageenan induced paw edema; type: in vivo, mouse
Outline: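 Male CF-1 mice (20–35 g), n=5 per group. Test compound, ibuprofen (100 mg/kg, positive control) or MC vehicle given i.p. 2 h before intraplantar 25 μl λ-carrageenan; an MC/saline group also included. Both paws measured by caliper at baseline and 0.5, 1, 2, 3, 4, 6, 8 and 24 h. % edema = thickness/baseline. Mean ± s.e.m.; Tukey test.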

[2] = test system: mice (acetic-acid induced abdominal constriction); settings: cited from earlier work
rats with SNL neuropathy [3] = assay: Spinal nerve ligation; type: in vivo; settings: rat
Outline: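 Rats with pre-surgery threshold >15 g underwent L5–L6 spinal nerve ligation under ketamine/xylazine. Test compound at 40, 60 or 80 mg/kg i.p., MC vehicle, or MTMCD positive control, given 7, 14 and 21 days post-surgery. Latin-square design; experimenter blinded. Nine von Frey filaments (0.6–26 g); protected = no response to 15 g. TPE = earliest time of highest mean threshold.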

[4] = test system: mice (formalin-induced paw licking); assay: Formalin test; type: in vivo, mouse; settings: for reduction of licking-time AUC vs control, acute phase: acute phase 0–10 min; for reduction of licking-time AUC vs control, inflammatory phase: inflammatory phase 10–40 min; for ID50 (dose reducing the nociceptive response by 50% compared to control), acute phase / ID50 (dose reducing the nociceptive response by 50% compared to control), inflammatory phase: i.p.
[5] = test system: mice (carrageenan induced heat hyperalgesia); assay: Carrageenan test, heat hyperalgesia; type: in vivo, mouse; settings: for paw thickness an hour following administration: carrageenan injected paw
Outline: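 Mice acclimated 1 h on a 30°C plate, then 25 μl carrageenan (20 mg/ml in saline) s.c. into left hind plantar paw. Test compound (10–70 mg/kg), VPA (100 mg/kg) or 0.5% MC given i.p. 15 min before testing at 3 h; Sal/MC and Carr/MC controls; blinded. Radiant heat (35% intensity): flinch latency, mean of two readings 5 min apart, ipsilateral minus contralateral.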

[6] = test system: mice (acetic-acid induced abdominal constriction); assay: Acetic acid-induced abdominal constriction; type: in vivo, mouse; settings: for protective index (PI), writhing test: TD50 vs ED50
rat sciatic nerve = assay: Sciatic nerve compound action potential; settings: 40 Hz
[7] = Pharmacokinetic study in mice; type: in vivo, mouse; settings: 80 mg/kg i.p.
Outline: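 Mice dosed 80 mg/kg i.p. (suspension in 0.5% MC), 4 per time point. Aortic blood collected after sacrifice at 0.25, 0.5, 1, 1.5, 2, 2.5 and 4 h. Heparinised plasma (3000g, 10 min) stored at −80°C. Chloroform extraction with N-methyl VCD internal standard, then GC/MS. Non-compartmental analysis: Cmax observed; CL/F = Dose/AUC; V/F = CL/F ÷ terminal slope.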

[8] = Pharmacokinetic study in rats; type: in vivo, rat; settings: 80 mg/kg i.p.
Outline: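 Rats given 80 mg/kg i.p. in 0.5% MC, four animals per time point. Cardiac-puncture blood (5 ml) taken at sacrifice at 0.25, 0.5, 1, 1.5, 2 and 4 h. Plasma (3000g, 10 min) held at −80°C, chloroform-extracted with N-methyl VCD internal standard and assayed by GC/MS. Non-compartmental: observed Cmax, CL/F = Dose/AUC, V/F = CL/F divided by terminal slope.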

[9] = rats, 60 mg/kg, multisol solution, previous study; cited from earlier work
rats with SNL neuropathy [10] = settings: rat, same paradigm; cited from earlier work
mice = settings: mouse, in vivo, ip; cited from earlier work
[11] = test system: mice (formalin-induced paw licking); settings: same test; cited from earlier work
[12] = sedation for the first 15 minutes after dosing

Structure (SMILES): CC(C)Cc1ccc(C(C)C(=O)O)cc1 (stereo not drawn) [Ibuprofen, reference compound]
- percent paw thickness following carrageenan injection ([1]; 100 mg/kg i.p., significant after 4 hours (p<0.05)): decreased percent paw thickness
- ED50 in the writhing model [2]: 33 mg/kg

Structure (SMILES): CNC(=O)CC1C(C)(C)C1(C)C [MTMCD, N-methyl tetramethylcyclopropyl acetamide, reference compound]
- antiallodynic effect vs MC (positive control) (rats with SNL neuropathy [3]; 80 mg/kg i.p.): antiallodynic effect significantly different than MC

Structure (SMILES): CCCC(C(N)=O)C(C)CC (stereo not drawn) [SPD, sec-Butylpropylacetamide]
- tactile allodynia compared to control (rats with SNL neuropathy [3]; 60 and 80 mg/kg i.p., p<0.05): significantly reduced tactile allodynia
- time to peak antiallodynic effect (TPE) (rats with SNL neuropathy [3]; i.p.): 60 min
- ED50 (antiallodynic, SNL model) (rats with SNL neuropathy [3]; i.p., at TPE (60 min), 95% CI of 9–61 mg/kg): 49 mg/kg
- potency (effective dose) in the formalin test ([4]; mice): 70 mg/kg
- reduction of licking-time AUC vs control, acute phase ([4]; mice, 70 mg/kg i.p.): 55%
- reduction of licking-time AUC vs control, inflammatory phase ([4]; mice, 70 mg/kg i.p.): 74%
- ID50 (dose reducing the nociceptive response by 50% compared to control), acute phase ([4]; mice): 39 mg/kg
- ID50 (dose reducing the nociceptive response by 50% compared to control), inflammatory phase ([4]; mice): 40 mg/kg
- protective index (PI), formalin test ([4]; ratio between ID50 and TD50, TD50 from White et al., 2012): 2.2
- heat hyperalgesia, normalized mean withdrawal time vs Carr/MC ([5]; 70 mg/kg i.p.): statistically different from the Carr/MC group
- paw thickness an hour following administration [5]: Neither SPD nor VPA decreased paw thickness
- ED50 in the carrageenan model (heat hyperalgesia) ([5]; i.p., at TPE, 95% CI 29.3–110): 49 mg/kg
- percent paw thickness up to 24 hours following carrageenan injection ([1]; 70 mg/kg i.p.): did not decrease percent paw thickness
- protective index (PI), writhing test [6]: 2.2
- mean number of writhes ([6]; mice, 30, 50 and 70 mg/kg i.p., p<0.001): significantly reduced
- dose of maximum efficacy in the writhing test ([6]; mice, i.p.): 30 mg/kg
- ED50 in the writhing test ([6]; mice, i.p., 95% CI 24.3–67 mg/kg (SPD), 18–61mg/kg (VPA)): 40 mg/kg
- ratio between last and first CAP (Δf), phasic stimulation (rat sciatic nerve; 3mM, baseline 96.5%): 96%
- PAR of the first and last CAP normalized to baseline, phasic stimulation (rat sciatic nerve; 3mM, baseline 100%): 90%
- CL/F [7]: 28.3 mL/min/kg
- peak plasma concentration (Cmax) [7]: 77.2 µg/mL
- volume of distribution [7]: 0.9 L/kg
- signs of toxicity [7, 12]: not associated with any signs of toxicity except sedation
- CL/F [8]: 15 mL/min/kg
- peak plasma concentration (Cmax) [8]: 66.2 µg/mL
- volume of distribution [8]: 1.1 L/kg
- signs of toxicity [8, 12]: not associated with any signs of toxicity except sedation
- CL/F [9]: 1.9

Structure (SMILES): CCCC(CCC)C(=O)O [VPA, valproic acid, reference compound]
- licking time ([4]; mice, 70 mg/kg i.p.): unable to reduce the licking time significantly
- licking time ([4]; mice, 100 mg/kg i.p.): showed reduction in only one of the two phases evaluated
- reduction of licking-time AUC vs control, acute phase ([4]; mice, 300 mg/kg i.p.): 46%
- reduction of licking-time AUC vs control, inflammatory phase ([4]; mice, 300 mg/kg i.p.): 75%
- ID50 (dose reducing the nociceptive response by 50% compared to control), acute phase ([4]; mice): 136 mg/kg
- ID50 (dose reducing the nociceptive response by 50% compared to control), inflammatory phase ([4]; mice): 113 mg/kg
- heat hyperalgesia vs Carr/MC ([5]; 100 mg/kg i.p.): not able to reduce heat hyperalgesia
- paw thickness an hour following administration [5]: Neither SPD nor VPA decreased paw thickness
- ED50 ([6]; Mus musculus, ip, read-out: ED50 in the writhing test): 44 mg/kg
- protective index (PI), writhing test [6]: 8.8
- number of writhes ([6]; mice, 50 and 100 mg/kg i.p.): significantly reduced the number of writhes
- ED50 (antiallodynic, SNL model) (rats with SNL neuropathy [10]): 269 mg/kg
- TD50 (mice): 391 mg/kg

Structure (SMILES): CC(=O)Oc1ccccc1C(=O)O [aspirin]
- ED50 in the writhing model [2]: 82 to 228 mg/kg

Structure (SMILES): COc1ccc2c3c1O[C@H]1[C@@H](O)C=C[C@H]4[C@@H](C2)N(C)CC[C@@]341 [codeine]
- potency (effective dose) in the formalin test [11]: 25 to 50 mg/kg

Structure (SMILES): NCC1(CC(=O)O)CCCCC1 [gabapentin]
- ED50 (antiallodynic, SNL model) (rats with SNL neuropathy [10]): 32 mg/kg

Structure (SMILES): CCN(CC)CC(=O)Nc1c(C)cccc1C [lidocaine, Lidocaine, reference compound]
- PAR of the first CAP normalized to baseline, phasic stimulation (rat sciatic nerve; 1mM, baseline 100%): 22.5%
- PAR of the last CAP normalized to baseline, phasic stimulation (rat sciatic nerve; 1mM, baseline 100%): 14.7%

Structure (SMILES): CN1CC[C@]23c4c5ccc(O)c4O[C@H]2[C@@H](O)C=C[C@H]3[C@H]1C5 [morphine]
- potency (effective dose) in the formalin test [11]: 5 to 10 mg/kg

Structure (SMILES): CN1C(C(=O)Nc2ccccn2)=C(O)c2ccccc2S1(=O)=O [piroxicam]
- ED50 in the writhing model [2]: 100 mg/kg
